From the RNAGym collection of RNA variant scans (doi:10.1002/anie.201605470) come the findings set out here.

The labels stand for the following.
B1: Osa-1-4 twister ribozyme (parent)
chain: CCGCCUAACACUGCCAAUGCCGGUCCCAAGCCCGGAUAAAAGUGGAGGGGGCGG

Variants of B1 are the subject of the data set. Nature of the data set: self-cleavage, relative activity (ratio to wild type); higher = more cleavage; co-transcriptional. The essentials: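 For each read, cleavage status was taken from whether upstream sequence was present. The reads came from an Oryza sativa twister ribozyme of 54 nucleotides, whose DNA template was synthesised with 97 % wild-type base and 1 % of each other base at the 48 positions downstream of the cleavage site. The template was transcribed in vitro at 37 °C for 2 h with co-transcriptional self-cleavage, and the RNA was reverse-transcribed using a template-switching oligonucleotide, PCR-amplified and deep-sequenced. Relative activity is the fraction cleaved normalised to wild type.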
Turning to C32G G19C, the self-cleavage was determined as 0.03. With C32G G19A the figure was 0.12; with C32G G19U, 0.07.

Consider C32U G47A, for which the self-cleavage stood at 0.06.

Regarding C32U G47U, the self-cleavage worked out at 0.06. Under C32U G47C stands 0.04. With C32G G48A the figure was 0.05; with C32G G48C, 0.04; with C32G G48U, 0.03. With C32U G13C the figure was 0.01; with C32U G13U, 0.01. Regarding C32U G13A, the self-cleavage was 0.03.

As for C32G G13U, the self-cleavage came out at 0.01. Under C32G G13C stands 0.02.

On to C32G G13A, for which the self-cleavage amounted to 0.04.

In the case of C32U U18C, the self-cleavage turned out to be 0.18. Turning to C32U U18G, the self-cleavage is 0.22. Under C32U U18A stands 0.16. As for C32G G22C, the self-cleavage stood at 0.04.

As to C32G G22U, the self-cleavage came to 0.07.

Consider C32G G22A, for which the self-cleavage came out at 0.1. Under C32A G19U stands 0.04. C32A G19A: the self-cleavage was determined as 0.07. With C32A G19C, the self-cleavage was 0.02. Under C33G G23U stands 0.03. Turning to C33G G23A, the self-cleavage amounted to 0.05. Under C33G G23C stands 0.03.

As for C32U G30A, the self-cleavage came to 0.02. As to C32U G30C, the self-cleavage came to 0.02.

In the case of C32U G30U, the self-cleavage turned out to be 0.02.

For C33A G49U, the self-cleavage was 0.04. Under C33A G49C stands 0.04; under C33A G49A, 0.05; under C32A G30U, 0.02. Under C32A G30A stands 0.02.

As for C32A G30C, the self-cleavage was found to be 0.03. As to C32A G35C, the self-cleavage was 0.05. Under C32A G35U stands 0.07; under C32A G35A, 0.06.

For the variant C33G G19C, the self-cleavage amounted to 0.02.

On to C33G G19U, for which the self-cleavage stood at 0.03.

On to C33G G19A, for which the self-cleavage turned out to be 0.05. In the case of C32A C52G, the self-cleavage is 0.1. Under C32A C52U stands 0.18; under C32A C52A, 0.1. Under C33G G44U stands 0.05; under C33G G44A, 0.05. With C33G G44C the figure was 0.05.

As for C33A U18C, the self-cleavage turned out to be 0.12. Under C33A U18G stands 0.17. With C33A U18A the figure was 0.15. As for C32A G42U, the self-cleavage amounted to 0.02.

Take C32A G42C: the self-cleavage is 0.06. With C32A G42A the figure was 0.06; with C33A U24C, 0.05; with C33A U24G, 0.02.

For C33A U24A, the self-cleavage was found to be 0.05. As to C33G G35C, the self-cleavage came to 0.03. Regarding C33G G35A, the self-cleavage was determined as 0.05.

On to C33G G35U, for which the self-cleavage turned out to be 0.04. Turning to C32U G54U, the self-cleavage is 0.26.

In the case of C32U G54A, the self-cleavage was found to be 0.1. Under C32U G54C stands 0.09. With C33G C9U the figure was 0.04; with C33G C9A, 0.02; with C33G C9G, 0.07. For C32G G54A, the self-cleavage is 0.15. With C32G G54U the figure was 0.25; with C32G G54C, 0.09.

As to C33A G35U, the self-cleavage was 0.07. Turning to C33A G35A, the self-cleavage amounted to 0.07. In the case of C33A G35C, the self-cleavage stood at 0.04. Under C32G G35U stands 0.08; under C32G G35A, 0.09.

For the variant C32G G35C, the self-cleavage stood at 0.07. Under C33A G53C stands 0.04.

In the case of C33A G53U, the self-cleavage is 0.06. For C33A G53A, the self-cleavage stood at 0.08. Under C33A G50U stands 0.1; under C33A G50C, 0.08.

Regarding C33A G50A, the self-cleavage was determined as 0.1. As for C32A U43G, the self-cleavage was 0.05.

For C32A U43C, the self-cleavage came out at 0.06. Under C32A U43A stands 0.07; under C32A G53U, 0.05; under C32A G53A, 0.08. With C32A G53C, the self-cleavage was determined as 0.02. With C32G G30A the figure was 0.03. Under C32G G30U stands 0.02; under C32G G30C, 0.02; under C33A G47C, 0.04. With C33A G47U, the self-cleavage was found to be 0.04. Under C33A G47A stands 0.04; under C32U U12A, 0.1. On to C32U U12C, for which the self-cleavage came to 0.08. With C32U U12G the figure was 0.09; with C32U C52U, 0.2; with C32U C52G, 0.15. As for C32U C52A, the self-cleavage came out at 0.13. Take C32G U43A: the self-cleavage worked out at 0.1.

Consider C32G U43G, for which the self-cleavage amounted to 0.11.

Turning to C32G U43C, the self-cleavage amounted to 0.09. In the case of C32A U12C, the self-cleavage came to 0.04. Under C32A U12A stands 0.07; under C32A U12G, 0.06; under C32U G34C, 0.07.

Consider C32U G34U, for which the self-cleavage was found to be 0.08. With C32U G34A the figure was 0.09; with C32A G54C, 0.06. With C32A G54U the figure was 0.18; with C32A G54A, 0.11; with C32A U37A, 0.14.

As for C32A U37C, the self-cleavage came out at 0.13. With C32A U37G the figure was 0.18. With C33A G34C the figure was 0.05. For the variant C33A G34A, the self-cleavage turned out to be 0.08. C33A G34U: the self-cleavage is 0.06. Under C33A U43A stands 0.08; under C33A U43G, 0.08; under C33A U43C, 0.06. With C33A G23A the figure was 0.06; with C33A G23C, 0.02; with C33A G23U, 0.04.

Consider C32U U43G, for which the self-cleavage was determined as 0.09.

C32U U43C: the self-cleavage is 0.06. Consider C32U U43A, for which the self-cleavage came to 0.09.

C33G G45A: the self-cleavage amounted to 0.04. With C33G G45U the figure was 0.02; with C33G G45C, 0.02. Consider C32U U24C, for which the self-cleavage amounted to 0.06. In the case of C32U U24G, the self-cleavage came out at 0.01.

Consider C32U U24A, for which the self-cleavage came out at 0.06. With C33G G42A the figure was 0.05; with C33G G42C, 0.05; with C33G G42U, 0.02. With C32A C33A the figure was 0.07; with C32A C33G, 0.03; with C32A C33U, 0.05.

For the variant C33A G30C, the self-cleavage worked out at 0.02. Turning to C33A G30U, the self-cleavage came out at 0.02.

In the case of C33A G30A, the self-cleavage was 0.02. C32G U24A: the self-cleavage worked out at 0.06. With C32G U24C the figure was 0.05. As to C32G U24G, the self-cleavage came to 0.02.

Consider C32U C9A, for which the self-cleavage was determined as 0.02.

C32U C9U: the self-cleavage amounted to 0.05. Take C32U C9G: the self-cleavage was found to be 0.09. Consider C32U G49A, for which the self-cleavage worked out at 0.05. Take C32U G49C: the self-cleavage is 0.03. With C32U G49U the figure was 0.05.

As to C32G C33U, the self-cleavage stood at 0.07. With C32G C33G the figure was 0.05. As for C32G C33A, the self-cleavage amounted to 0.07. With C32A U24G the figure was 0.02. Under C32A U24A stands 0.06; under C32A U24C, 0.04; under C32A G23U, 0.48. Under C32A G23C stands 0.03; under C32A G23A, 0.17. Regarding C32U U37G, the self-cleavage amounted to 0.26. With C32U U37A, the self-cleavage was 0.21. C32U U37C: the self-cleavage turned out to be 0.16. Consider C32U G19C, for which the self-cleavage came out at 0.03. With C32U G19A the figure was 0.1; with C32U G19U, 0.05; with C32G U37G, 0.19. Turning to C32G U37A, the self-cleavage came out at 0.16.
